We go through nine compounds from article PMC10128457 (Pharmaceutical Biology, 2023).

Values after ≈ are worked out from the molar mass of the structure shown.

For the first assay, the system named is H. pylori. As to the kind of experiment: In vitro assay against Helicobacter pylori, broth micro-well dilution method. Format: cell-based. Particulars: Helicobacter pylori, read-out: Mean of H. pylori inhibitory % MIC. An outline of the steps: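 Test compound and clarithromycin (positive control) dissolved in DMSO and tested in 96-well plates at 125–0.24 µg against an H. pylori inoculum suspension. Readout: MTT colour at 620 nm on a microplate reader. MIC is the lowest concentration with no change in MTT colour. MIC90 (90% inhibition) is calculated from dose-response curves. Determinations done three times.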
Consider `CC[C@H]1OC(=O)[C@H](C)[C@@H](O[C@H]2C[C@@](C)(OC)[C@@H](O)[C@H](C)O2)[C@H](C)[C@@H](O[C@@H]2O[C@H](C)C[C@H](N(C)C)[C@H]2O)[C@](C)(OC)C[C@@H](C)C(=O)[C@H](C)[C@@H](O)[C@]1(C)O` [Clarithromycin, clarithromycin, reference compound], for which the MIC (as a rule, the lowest concentration found to suppress growth) was 1.95 µg/mL (≈ 2.61 µM).
Same read-out and setting: the same measure for `COc1cc([C@H]2OC[C@H]3[C@@H]2CO[C@@H]3c2cc(OC)c(O)c(OC)c2)cc(OC)c1O` [Compound 4, syringaresinol]: 0.98 µg/mL (≈ 2.34 µM); for `O=c1cc(-c2ccc(O)cc2)oc2cc(O)cc(O)c12` [Compound 6, apigenin]: 1.95 µg/mL (≈ 7.22 µM).
Still for that read-out and setting: the same measure for `COc1ccc(-c2cc(=O)c3c(O)cc(O[C@@H]4O[C@H](CO)[C@@H](O)[C@H](O)[C@H]4O)cc3o2)cc1O` [Compound 8, diosmetin-7-O-β-D-glucopyranoside]: 0.98 µg/mL (≈ 2.12 µM); for `COC(=O)c1ccc(O)cc1` [Compound 9, methylparaben]: 1.95 µg/mL (≈ 12.8 µM).
Still for that read-out and setting: the same measure for `O=C(O)c1ccc(O)cc1` [Compound 10, p-hydroxybenzoic acid]: 0.48 µg/mL (≈ 3.48 µM).

The assay is the same for the next values; noted with them: Table 2.
In the case of `C=C[C@@]1(C)C=C2CC[C@@H]3[C@](C)(CCC[C@@]3(C)C(=O)O)[C@H]2CC1` [Compound 2, pimaric acid], the “anti-H. pylori activity (in words)” value is on record as “moderate to low inhibitory activities”.
The same measure, in the same setting: the same measure for `COc1cc(-c2cc(=O)c3c(O)cc(O)cc3o2)ccc1O` [Compound 5, chrysoeriol]: “moderate to low inhibitory activities”; for `O=c1cc(-c2ccc(O)c(O)c2)oc2cc(O)cc(O)c12` [Compound 7, luteolin]: “moderate to low inhibitory activities”.
